Test results as given in ChEMBL document CHEMBL1139420, “Antibacterial profile against drug-resistant Staphylococcus epidermidis clinical strain and structure-activity relationship studies of 1H-pyrazolo[3,4-b]pyridine and thieno[2,3-b]pyridine derivatives” (Bioorg Med Chem, 2008).
Activity calls are given as the source filed them. The rule behind the calls is not given here.

Legend:
[1] = tested on: Escherichia coli; assay: Antibacterial activity against drug-resistant Escherichia coli clinical isolate assessed as inhibition zone diameter after 24 hrs by antibacterial susceptibility test; format: functional, organism-based
[2] = tested on: Klebsiella pneumoniae; assay: Antibacterial activity against drug-resistant Klebsiella pneumoniae clinical isolate assessed as inhibition zone diameter after 24 hrs by antibacterial susceptibility test; format: functional, organism-based
[3] = tested on: Enterobacter cloacae; assay: Antibacterial activity against drug-resistant Enterobacter cloacae clinical isolate assessed as inhibition zone diameter after 24 hrs by antibacterial susceptibility test; format: functional, organism-based
[4] = tested on: Staphylococcus epidermidis; assay: Antibacterial activity against drug-resistant Staphylococcus epidermidis clinical isolate assessed as inhibition zone diameter after 24 hrs by antibacterial susceptibility test; format: functional
[5] = tested on: Enterococcus faecalis; assay: Antibacterial activity against drug-resistant Enterococcus faecalis clinical isolate assessed as inhibition zone diameter after 24 hrs by antibacterial susceptibility test; format: functional, organism-based
[6] = tested on: Serratia marcescens; assay: Antibacterial activity against drug-resistant Serratia marcescens clinical isolate assessed as inhibition zone diameter after 24 hrs by antibacterial susceptibility test; format: functional, organism-based
[7] = tested on: Pseudomonas aeruginosa; assay: Antibacterial activity against drug-resistant Pseudomonas aeruginosa clinical isolate assessed as inhibition zone diameter after 24 hrs by antibacterial susceptibility test; format: functional, organism-based
[8] = tested on: Acinetobacter calcoaceticus; assay: Antibacterial activity against drug-resistant Acinetobacter calcoaceticus clinical isolate assessed as inhibition zone diameter after 24 hrs by antibacterial susceptibility test; format: functional, organism-based
[9] = Cytotoxicity against human PBMC assessed as cell viability at 700 uM after 3 to 5 days by XTT method; format: cell-based; details: PBMC (peripheral blood mononuclear cells), read-out: Activity
Procedure, shortened: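 Human PBMCs from healthy donors isolated by density gradient from buffy coats, kept in RPMI 1640 with 10% heat-inactivated FBS, penicillin, streptomycin, 2 mM glutamine, 10 mM Hepes; stimulated 2–3 days with 5 µg/mL PHA, then kept with 5 U/mL IL-2. Compound at 700 µM, 5% CO2, 37 °C; XTT added, OD 450 nm after 2 h; duplicate, at least three times.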

[10] = tested on: Proteus mirabilis; assay: Antibacterial activity against drug-resistant Proteus mirabilis clinical isolate assessed as inhibition zone diameter after 24 hrs by antibacterial susceptibility test; format: functional, organism-based

Row | SMILES | Activity [1] | Activity [2] | Activity [3] | inhibition zone (IZ) [4] [mm] | Activity [5] | Activity [6] | Activity [7] | Activity [8] | viability at 700 µM [9] [%] | Activity [10]
1 | O=C(O)c1cnc2sccc2c1Nc1cccc(F)c1 | inactive | inactive | inactive | 0 | inactive | inactive | inactive | inactive | 100 | inactive
2 | O=C(O)c1cnc2c(cnn2-c2ccccc2)c1Nc1cccc([N+](=O)[O-])c1 | inactive | inactive | inactive | 12 | inactive | inactive | inactive | inactive | 100 | inactive
3 | O=C(O)c1cnc2sccc2c1Nc1ccc(Br)cc1 | inactive | inactive | inactive | 0 | inactive | inactive | inactive | inactive | 100 | inactive
4 | CN[C@H](CC(C)C)C(=O)N[C@H]1C(=O)N[C@@H](CC(N)=O)C(=O)N[C@H]2C(=O)N[C@H]3C(=O)N[C@H](C(=O)N[C@H](C(=O)O)c4cc(O)cc(O)c4-c4cc3ccc4O)[C@H](O)c3ccc(c(Cl)c3)Oc3cc2cc(c3O[C@@H]2O[C@H](CO)[C@@H](O)[C@H](O)[C@H]2O[C@H]2C[C@](C)(N)[C@H](O)[C@H](C)O2)Oc2ccc(cc2Cl)[C@H]1O [VANCOMYCIN] | – | – | – | 15 | – | – | – | – | – | –
5 | COc1ccc(Nc2c(C(=O)O)cnc3c2cnn3-c2ccccc2)cc1 | inactive | inactive | inactive | 0 | inactive | inactive | inactive | inactive | 100 | inactive
6 | O=C(O)c1cnc2c(cnn2-c2ccccc2)c1Nc1ccccc1 | inactive | inactive | inactive | 0 | inactive | inactive | inactive | inactive | 91 | inactive
7 | Cc1ccc(Nc2c(C(=O)O)cnc3sccc23)cc1 | inactive | inactive | inactive | 0 | inactive | inactive | inactive | inactive | 100 | inactive
8 | O=C(O)c1cnc2sccc2c1Nc1ccccc1 | inactive | inactive | inactive | 0 | inactive | inactive | inactive | inactive | 100 | inactive
9 | O=C(O)c1cnc2c(cnn2-c2ccccc2)c1Nc1ccc(Br)cc1 | inactive | inactive | inactive | 10 | inactive | inactive | inactive | inactive | 92 | inactive
10 | O=C(O)c1cnc2sccc2c1Nc1ccc(F)cc1 | inactive | inactive | inactive | 0 | inactive | inactive | inactive | inactive | 100 | inactive
11 | COc1cccc(Nc2c(C(=O)O)cnc3sccc23)c1 | inactive | inactive | inactive | 0 | inactive | inactive | inactive | inactive | 100 | inactive
12 | O=C(O)c1cnc2c(cnn2-c2ccccc2)c1Nc1ccc([N+](=O)[O-])cc1 | inactive | inactive | inactive | 0 | inactive | inactive | inactive | inactive | 88 | inactive
13 | Cc1ccc(Nc2c(C(=O)O)cnc3c2cnn3-c2ccccc2)cc1 | inactive | inactive | inactive | 0 | inactive | inactive | inactive | inactive | 100 | inactive
14 | O=C(O)c1cnc2sccc2c1Nc1cccc(Br)c1 | inactive | inactive | inactive | 0 | inactive | inactive | inactive | inactive | 100 | inactive
15 | O=C(O)c1cnc2c(cnn2-c2ccccc2)c1Nc1ccc(Cl)cc1 | inactive | inactive | inactive | 0 | inactive | inactive | inactive | inactive | 100 | inactive
16 | O=C(O)c1cnc2sccc2c1Nc1ccc(Cl)cc1 | inactive | inactive | inactive | 0 | inactive | inactive | inactive | inactive | 100 | inactive
17 | O=C(O)c1cnc2sccc2c1Nc1ccc([N+](=O)[O-])cc1 | inactive | inactive | inactive | 0 | inactive | inactive | inactive | inactive | 100 | inactive
18 | O=C(O)c1cnc2sccc2c1Nc1cccc(Cl)c1 | inactive | inactive | inactive | 0 | inactive | inactive | inactive | inactive | 100 | inactive
19 | Cc1cccc(Nc2c(C(=O)O)cnc3sccc23)c1 | inactive | inactive | inactive | 0 | inactive | inactive | inactive | inactive | 100 | inactive
